# Measured values: ChEMBL document CHEMBL1158715, “Eremophilane-type sesquiterpene derivatives from Senecio aegyptius var. discoideus” (J Nat Prod, 2005)
# Calls of active or inactive are those of the source. The rule behind the calls is not given here.
# What was measured:
# Format in all cases: functional, organism-based
# [1] = test system: Serratia sp.; assay: Antimicrobial activity against Serratia El-U 9213 at 400 ug/ml
# In short: (§1)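 Filter paper disk diffusion on nutrient agar seeded with the test bacterium. Disks were soaked in the test solution for 30 s, then placed on the agar surface. Plates were incubated at 30 °C for 2 days. Five replicates were run per compound at each concentration. Ampicillin at 200 and 400 μg/mL served as the reference.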
# [2] = test system: Bacillus cereus; assay: Antimicrobial activity against Bacillus cereus El-U 8180 at 200 ug/ml; in short: as §1
# [3] = test system: Bacillus cereus; assay: Antimicrobial activity against Bacillus cereus El-U 8180 at 400 ug/ml; in short: as §1
# [4] = test system: Serratia sp.; assay: Antimicrobial activity against Serratia El-U 9213 at 200 ug/ml; in short: as §1
SMILES,Activity [1],Activity [2],Activity [3],Activity [4]
CO[C@@]12C[C@@H]3C(=O)CC[C@H](C)[C@@]3(C)CC1=C(C)C(=O)N2,inactive,Active,Active,inactive
CO[C@@]12C[C@@]34O[C@@H]3CC[C@H](C)[C@@]4(C)CC1=C(C)C(=O)O2,inactive,Active,Active,inactive
CO[C@@]12C=C3[C@H](O)CC[C@H](C)[C@@]3(C)CC1=C(C)C(=O)O2,Active,Active,Active,Active
CC1=C2C[C@@]3(C)C(=C[C@H]2OC1=O)[C@H](O)CC[C@@H]3C,inactive,Active,Active,inactive
CC1=C2C[C@]3(C)[C@@H](C)CC[C@H]4O[C@]43C[C@@]2(O)OC1=O,Active,Active,Active,Active
CC1=C2C[C@@]3(C)C(=C[C@@]2(O)OC1=O)[C@H](O)CC[C@@H]3C,Active,Active,Active,Active
